# Sampled rows, rich in hits. Any-hit rate of the full collection: about 3.5%.
# HTRA1 inh – inhibitors of human serine peptidase HTRA1 | inhibition, % at 5.96 µM | 340,000 tested, 0.5% active | AID 504803 | Q92743 | recombinant HTRA1, FP-rhodamine activity-based probe, fluorescence polarization; in the data active = inhibition above about 36%;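 note: 0% = enzyme with DMSO and 100% = wells lacking enzyme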
# SIAE inh – human SIAE inhibition, primary screen. 370,000 tested, 0.69% active. inhibition, % at 9.66 µM. Q9HAT2. SIAE FP-Rh probe binding, fluorescence polarization. AID 1053197;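 active = inhibition above a cutoff: mean of compounds within the control limits plus 3 SD of those, cut at about 17% in these data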;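 note: 0% = plate median of compound wells and 100% = probe without SIAE protein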
# Target sequence (Q9HAT2 whole entry, looked up): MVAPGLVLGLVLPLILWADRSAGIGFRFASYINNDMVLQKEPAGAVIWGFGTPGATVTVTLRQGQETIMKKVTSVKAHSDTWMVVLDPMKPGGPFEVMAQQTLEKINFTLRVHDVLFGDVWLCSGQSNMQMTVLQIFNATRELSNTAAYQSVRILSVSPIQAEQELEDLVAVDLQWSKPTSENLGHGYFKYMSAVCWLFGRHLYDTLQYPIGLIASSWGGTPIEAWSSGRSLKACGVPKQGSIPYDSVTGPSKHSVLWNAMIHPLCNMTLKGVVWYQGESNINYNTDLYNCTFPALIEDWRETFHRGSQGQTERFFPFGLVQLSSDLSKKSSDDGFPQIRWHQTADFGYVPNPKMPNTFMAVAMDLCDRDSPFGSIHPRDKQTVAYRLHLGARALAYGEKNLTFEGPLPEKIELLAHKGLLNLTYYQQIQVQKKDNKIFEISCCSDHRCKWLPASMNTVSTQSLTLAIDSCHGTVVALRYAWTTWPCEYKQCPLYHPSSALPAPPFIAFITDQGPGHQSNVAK
# rCAG binder – binds r(CAG) RNA repeats | r(CAG) RNA repeat, TO-PRO-1 dye displacement fluorescence | inhibition, % at 3 µM | 370,000 tested, 1.3% active | AID 651821;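 active = inhibition above the plate cutoff, the mean of all test compounds on that plate plus 3 SD, cut at about 35% in these data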;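 note: 0% = DMSO alone and 100% = 100 µM mitoxantrone as full dye displacement; higher means more dye released from RNA so lower well fluorescence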
# ABHD4 inh – inhibitors of mouse ABHD4; AID 720543; 370,000 tested, 0.54% active; Q8VD66; purified mABHD4, FP-Rh probe fluorescence polarization; inhibition, % at 8.92 µM;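 active = inhibition exceeding the mean over every tested compound plus 3 SD, cut at about 30% in these data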;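 note: 0% = plate median of compound wells and 100% = S159A mutant with DMSO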
#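 Assay system: mouse ABHD4 enzyme, wild type / Also added: fluorescent activity-based probe FP-Rh / Doses: single nominal dose of 8.92 µM, 0.89% DMSO final / Timing: 45 min compound pre-incubation plus 60 min probe step, 25 °C / Signal: FP readout, ex 525 nm / em 598 nm / Control set: S159A mutant/DMSO as 100%, compound-well median as 0%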
# PRMT1 inh – blocks human protein arginine methyltransferase 1; Q99873; inhibition, % at 2.79 µM; recombinant PRMT1, activity-based probe fluorescence polarization; AID 652257; 370,000 tested, 1.3% active;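 active = inhibition above about 21% made by adding two undisclosed values, limit read from the data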
# TCR-CD3 inh – human TCR-CD3 binding inhibition; TAMRA-labeled TCR probe fluorescence, biochemical; inhibition, % at 9.4 µM; 360,000 tested, 0.37% active; in the data active = inhibition above about 19%;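 note: recombinant mutant TCR 2C K166C tagged with TAMRA read by polarization; 0% = receptor in buffer alone and 100% = receptor with positive control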
# rCAG bind conf – r(CAG) RNA repeat binding, confirmation | shares compounds with rCAG binder | TO-PRO-1 dye displacement fluorescence | inhibition, % at 3 µM | 4,300 tested, 70% active;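 active = inhibition above a per-plate cutoff, the mean inhibition of sample wells plus 3 SD, cut at about 35% in these data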;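 note: loss of TO-PRO-1 fluorescence as compound displaces dye from 1x1 AA loop RNA; 0% = DMSO only wells and 100% = 100 µM mitoxantrone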
# DNA CAG counter – disrupts DNA CAG TO-PRO-1 complex, flagging rCAG hits | shares compounds with rCAG binder | d(CAG) DNA oligo TO-PRO-1 dye displacement, fluorescence | inhibition, % at 3 µM | 4,300 tested, 94% active | AID 652068;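 active = inhibition above its plate's cutoff, the mean test-well inhibition plus 3 SD, cut at about 4.8% in these data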;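 note: 0% = DNA dye mix with DMSO and 100% = 100 µM mitoxantrone; hits displace the dye from DNA and so lower well fluorescence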
# dCAG dye DR – counter-screen for rCAG binders: inhibitors of DNA CAG TO-PRO-1 complex. shares compounds with rCAG binder. 250 tested, 20% active. DNA CAG/GTC duplex TO-PRO-1 dye displacement fluorescence. IC50, µM; in the data active = IC50 below about 10 µM
# The depositor's hits bear a star; i = inactive; / = no result shown.
SMILES,HTRA1 inh,SIAE inh,rCAG binder,ABHD4 inh,PRMT1 inh,TCR-CD3 inh,rCAG bind conf,DNA CAG counter,others
COc1ccccc1Cc1c(-c2ccc(Cl)cc2)nc2ccc(Br)cn12,/,-0.6,41.7*,-7.2,1.9,-6.5,15.9,6.8*,
O=C(Nc1ccc(O)cc1C(=O)O)c1ccc2c(c1)C(=O)N(Cc1ccco1)C2=O,4.3,-42.5,72.8*,14.5,6.4,-5.5,86.3*,50.0*,
O=C(Nc1sc2c(c1C(=O)O)CCCCC2)c1ccccc1,-14.3,-0.9,28.9,12.2,10.2,-0.4,/,/,
CC1(C(=O)NS(=O)(=O)c2ccc(Cl)s2)CCN1C(=O)Cc1ccc(Cl)cc1Cl (stereo unspecified),/,-0.1,39.8*,-1.3,4.2,2.0,40.3*,11.2*,
COc1ccccc1Cc1c(-c2cccc(Br)c2)nc2ccc(Br)cn12,/,7.5,53.6*,4.6,-0.3,-1.4,15.1,7.3*,
Cc1cccc(Nc2nnc(SCC(O)=C(C#N)c3nc4ccccc4[nH]3)s2)c1,12.1,-13.6,41.9*,4.4,2.6,-6.8,48.1*,24.3*,
Fc1ccc(-c2nc3ccc(Br)cn3c2Cc2ccccc2C(F)(F)F)cc1,/,-6.7,51.2*,3.6,4.0,-0.4,11.1,1.6,
COc1cc(/C=C(\C#N)C(=O)Nc2ccccc2C(=O)O)cc(Cl)c1OC,0.5,-19.7,47.1*,-18.3,7.1,-14.4,76.6*,40.9*,
NC(=O)c1cc(N)ccc1N1CCCC1,25.4,7.8,29.3,17.2,3.1,18.7,/,/,
Cc1ccc(Cc2c(-c3cccc(Br)c3)nc3ccc(Br)cn23)cc1,/,-3.0,37.8*,-2.2,-0.6,1.8,31.1,9.7*,
O=C(Cc1csc(NC(=O)Nc2cccc(Cl)c2)n1)NC1CCCC1,-21.4,-3.8,43.9*,-9.7,-3.3,-2.1,17.7,14.3*,
CCC(CC)NC(=O)O[C@H]1CC[C@@]23CCCN2C(=O)CCC[C@H]3C1,/,-0.4,/,2.0,2.5,/,/,/,
COC(=O)c1c(NS(=O)(=O)Cc2ccccc2)sc2c1CCCC2,-8.8,1.5,48.0*,7.9,-1.9,-2.2,46.6*,15.8*,
CC1(C(=O)NS(=O)(=O)c2cccc(Cl)c2)CCN1C(=O)C1(c2ccc(Cl)cc2)CC1 (stereo unspecified),/,0.2,43.1*,2.3,-1.6,-2.5,44.8*,9.8*,
CCOC(=O)CCCNC(=O)O[C@@H]1CC[C@@]23CCCN2C(=O)CCC[C@H]3C1,/,-5.1,/,0.5,-3.5,/,/,/,
COC(=O)[C@]12C[C@H](CC(=O)N3CCSCC3)C(=O)N(CCc3ccc(OC)c(OC)c3)C1=C[C@H](COCc1ccccc1)O[C@@H]2C,/,3.6,5.8,-1.8,-0.7,/,/,/,
Cc1ccc(C)c(NC(=S)N(Cc2ccc(Cl)cc2)Cc2ccc(C(=O)O)cc2)c1,-41.4,-5.2,44.5*,-11.1,-0.9,-1.4,49.0*,14.4*,
COC(=O)C[C@@H]1CC[C@H]2[C@@H](COc3ccc(NC(=O)c4ccc(Cl)cc4)cc3C(=O)N2C)O1,/,-3.3,5.8,-8.4,2.4,/,/,/,
O=c1cc(CSc2nnnn2-c2ccccc2)nc(Nc2ccc(F)cc2)[nH]1,-38.3,-11.7,42.8*,-18.9,-2.4,2.9,42.5*,14.8*,
CCCCCCCCN1C(=O)N2Cc3cc(OC)ccc3C2CS1(=O)=O (stereo unspecified),/,5.1,-0.3,-2.8,0.6,/,/,/,
OC(c1ccccc1)(c1ccccc1)C1CCN(CCCOc2ccc(Br)cc2)CC1,/,-1.4,1.0,13.6,-3.0,/,/,/,
CC(=O)CC[C@H]1CC[C@]2(CCCN(C(=O)c3ccco3)C2)O1,/,-0.8,1.4,0.6,-2.7,/,/,/,
COC(=O)[C@]12C[C@H](CC(=O)NCCc3ccccc3OC)C(=O)N(Cc3ccco3)C1=C[C@H](COCc1ccccc1)O[C@@H]2C,/,7.8,6.7,-1.2,4.6,/,/,/,
CCn1c2ccccc2c2cc(NC(=O)COC(=O)c3cc(F)cc(F)c3)ccc21,/,0.0,2.8,1.9,-1.4,/,/,/,
